Results on 32 compounds are retold here after ChEMBL document CHEMBL2434891, “Design, synthesis, and in vitro cancer cell growth inhibition evaluation and antimalarial testing of trioxanes installed in cyclic 2-enoate substructures” (Eur J Med Chem, 2013).

In brackets after ≈: the same amount, converted by molar mass. Activity calls are given as the source filed them. The rule behind the calls is not given here.

One assay has as its system L6. The assay can be described thus: Cytotoxicity against rat L6 cells after 70 hrs by alamar blue assay. Conditions: L6, 70 h. For orientation: Resazurin is reduced to fluorescent resorufin, in cell work by metabolically active cells.
In another assay the test system is Plasmodium falciparum. The assay can be described thus: Antimalarial activity against erythrocytic stage of Plasmodium falciparum NF54 infected in RBC after 48 hrs by [3H]-hypoxanthine incorporation assay. It counts as functional, organism-based.
For another assay, the system named is MV4-11. The assay can be described thus: Antiproliferative activity against human MV4-11 cells after 72 hrs by MTT assay. It counts as functional, cell-based. Conditions: MV4-11, 72 h. In general terms: Tetrazolium assays rely on reduction of a dye to a coloured formazan, in cell work by metabolically active cells.
A further assay has as its system BALB/3T3. The assay can be described thus: Cytotoxicity against mouse BALB/3T3 cells after 72 hrs by SRB assay. Conditions: BALB/3T3, 72 h. It counts as cell-based. A digest of the protocol: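 Adherent cells grown at 37 °C and 5% CO2. A549 and HCT116 were in RPMI 1640/OptiMEM (50:50) with 5% FBS; BALB/3T3 in Dulbecco medium with 10% FBS and pyruvate. Seeded at 1×10^4/well 24 h before dosing, then 72 h at 10–0.01 µg/mL final. Fixed with cold 50% TCA, stained with 0.4% SRB, dye extracted in 10 mM Tris, read at 540 nm.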
(In general: Sulforhodamine B stains cellular protein and so reports cell mass.)

For the next assay, the system named is A549. As to the kind of experiment: Cytotoxicity against human A549 cells after 72 hrs by SRB assay. It counts as functional, cell-based. The note with it: A549, 72 h. Put shortly: (§1)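 Adherent cells grown at 37 °C and 5% CO2. Seeded at 1×10^4/well 24 h before dosing, then 72 h at 10–0.01 µg/mL final. Fixed with cold 50% TCA, stained with 0.4% SRB, dye extracted in 10 mM Tris, read at 540 nm.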

For another assay, the system named is HCT-116. The assay can be described thus: Cytotoxicity against human HCT116 cells after 72 hrs by SRB assay. It counts as functional, cell-based. The note with it: HCT-116, 72 h. Put shortly: as §1
Assay [1] is described as follows: Binding affinity to hemin assessed as hemin-induced oxidative damage in 0.1 M tris buffer at pH 9 at 25 to 500 uM after 2 hrs by UV-vis absorption spectroscopy in presence of methylene blue. A digest of the protocol:
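Methylene blue (10 µM) used as substrate for heme-catalysed oxidation. Compound incubated 2 h at 37 °C with hemin (6 µM) and methylene blue in 60% 0.1 M Tris buffer (pH 9.0) and 40% DMSO. Mixture absorbance then read by UV–vis spectrophotometry.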

A short description of assay [2]: Binding affinity to hemin assessed as complexation of hemin-endoperoxides in 0.1 M tris buffer at pH 9 at 25 to 500 uM after 24 hrs by UV-vis absorption spectroscopy. Put shortly: (§2)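 Hemin held at 6 µM with compound at 0–500 µM in 60% 0.1 M Tris buffer (pH 9.0) and 40% DMSO. Mixtures incubated 12 h or 24 h.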
Assay [3] in a line: Binding affinity to hemin assessed as complexation of hemin-endoperoxides in 0.1 M tris buffer at pH 9 at 25 to 500 uM after 12 hrs by UV-vis absorption spectroscopy. Put shortly: as §2

The IC50 is the concentration needed to halve the response being measured. A higher IC50 goes with a need for much substance. In the case of `C[C@]12C=C3C(=O)CC(c4ccccc4)C[C@@]3(OO1)OC2c1ccc([N+](=O)[O-])cc1` (stereo partly drawn), the IC50 in the assay on L6 came to 5.6 µg/mL (≈ 14.2 µM); in the assay on Plasmodium falciparum, 3.1 µg/mL (≈ 7.88 µM); in the assay with MV4-11, 6.53 µM.
`CC(C)(C)OC(=O)N1C(=O)C2=C[C@@]3(C)OO[C@]2(CC1c1ccc(Cl)cc1)OC3c1ccccc1` (stereo partly drawn): the IC50 in the assay with BALB/3T3 worked out at 5.46 µM; with A549 it was 6.66 µM; in the assay with HCT-116, 6.02 µM; in the assay on MV4-11 it was 0.517 µM.
Compound `C[C@]12C=C3C(=O)OC(c4ccc(C(F)(F)F)cc4)C[C@@]3(OO1)OC2c1ccc(Br)cc1` (stereo partly drawn) had a concentration for half-maximal inhibition (IC50) with MV4-11 of 5.51 µM.
With `C[C@]12C=C3C(=O)OC(c4cccc(Cl)c4)C[C@@]3(OO1)OC2c1ccc([N+](=O)[O-])cc1` (stereo partly drawn), the outcome in [1], in assay [2] and in assay [3] was Active. Also, half-maximal inhibition with MV4-11 (IC50) required 3.91 µM.
For `COc1ccc(C2O[C@]34CC(c5ccc(C(F)(F)F)cc5)OC(=O)C3=C[C@@]2(C)OO4)cc1` (stereo partly drawn), in the assay with MV4-11, 4.84 µM corresponded to half-maximal inhibition (IC50).
Turning to `C[C@]12C=C3C(=O)CCC[C@@]3(OO1)OC2c1ccc([N+](=O)[O-])cc1` (stereo partly drawn), the IC50 in the assay with MV4-11 is greater than 31 µM.
For the compound `C[C@]12C=C3C(=O)OC(c4ccc(C(F)(F)F)cc4)C[C@@]3(OO1)OC2c1ccccc1` (stereo partly drawn), the half-inhibitory concentration (IC50) came to 9.01 µM in the assay with BALB/3T3, 10.9 µM with A549, 7.43 µM in the assay on HCT-116 and 0.779 µM in the assay with MV4-11.
Turning to `COc1ccc(C2O[C@]34CC(c5ccc(Cl)cc5)OC(=O)C3=C[C@@]2(C)OO4)cc1` (stereo partly drawn), 4.31 µM corresponded to half-maximal inhibition in the assay on MV4-11 (IC50).
Regarding `CC1O[C@]23CC(c4ccc(F)cc4)OC(=O)C2=C[C@@]1(C)OO3` (stereo partly drawn), in the assay with MV4-11, the IC50 turned out to be 6.89 µM.
Compound `COc1ccc(C2O[C@]34CC(c5ccc(OC)c(OC)c5)OC(=O)C3=C[C@@]2(C)OO4)cc1` (stereo partly drawn) had a 50% inhibitory concentration (IC50) in the assay on MV4-11 of 4.38 µM.
`C[C@]12C=C3C(=O)OC(c4ccc(Cl)cc4)C[C@@]3(OO1)OC2c1ccc(Br)cc1` (stereo partly drawn) displayed a 50% inhibitory concentration (IC50) in the assay with MV4-11 of 4.21 µM.
For `CC1O[C@]23CC(c4ccc(Br)cc4)OC(=O)C2=C[C@@]1(C)OO3` (stereo partly drawn), the IC50 with BALB/3T3 was 12 µM; with A549, 13 µM; in the assay on HCT-116, 9.2 µM; in the assay with MV4-11, 0.98 µM.
Regarding `COc1ccc(C2C[C@]34OO[C@](C)(C=C3C(=O)O2)C(c2ccccc2)O4)cc1OC` (stereo partly drawn), the IC50 in the assay with L6 was 0.52 µg/mL (≈ 1.27 µM); with Plasmodium falciparum, 3.28 µg/mL (≈ 7.99 µM); in the assay with BALB/3T3, 10.1 µM; in the assay on A549 it was greater than 24 µM; with HCT-116, 11.7 µM; in the assay with MV4-11, 0.901 µM.
`COc1ccc(C2O[C@]34CCCC(=O)C3=C[C@@]2(C)OO4)cc1` (stereo partly drawn): the half-maximal inhibitory concentration (IC50) is 4.5 µg/mL (≈ 14.9 µM) with L6, 3.41 µg/mL (≈ 11.3 µM) in the assay with Plasmodium falciparum and greater than 33 µM in the assay on MV4-11.
Regarding `COc1ccc(C2C[C@]34OO[C@](C)(C=C3C(=O)O2)C(c2ccc([N+](=O)[O-])cc2)O4)cc1` (stereo partly drawn), the IC50 with BALB/3T3 worked out at 7.36 µM; in the assay with A549 it was 8.44 µM; in the assay with HCT-116, 7.5 µM; in the assay on MV4-11 it was 0.735 µM.
With `COc1ccc(C2C[C@]34OO[C@](C)(C=C3C(=O)O2)C(C)O4)cc1OC` (stereo partly drawn), half-maximal inhibition with MV4-11 (IC50) was put at 11.1 µM.
Turning to `COc1ccc(C2O[C@]34CC(c5ccc(Cl)cc5)N(C(=O)OC(C)(C)C)C(=O)C3=C[C@@]2(C)OO4)cc1` (stereo partly drawn), the IC50 was 6.87 µM in the assay on BALB/3T3, 6.32 µM with A549, 5.56 µM in the assay on HCT-116 and 0.661 µM in the assay with MV4-11.
Regarding `CC(C)(C)OC(=O)N1C(=O)C2=C[C@@]3(C)OO[C@]2(CC1c1ccc(Cl)cc1)OC3c1ccc([N+](=O)[O-])cc1` (stereo partly drawn), the IC50 in the assay on L6 came to 1.16 µg/mL (≈ 2.19 µM); with Plasmodium falciparum it was 1.97 µg/mL (≈ 3.72 µM); with BALB/3T3, 6.67 µM; in the assay with A549 it was 6.22 µM; with HCT-116, 5.54 µM; with MV4-11 it was 0.501 µM.
For `COC(=O)C1=C[C@]23CCCC[C@@H]2O[C@@]1(C)OO3`, the IC50 in the assay with MV4-11 stood at 8.08 µM.
Regarding `COc1ccc(C2O[C@]34CC(c5ccccc5)CC(=O)C3=C[C@@]2(C)OO4)cc1` (stereo partly drawn), the midpoint of inhibition with MV4-11, the IC50, lay at 6.5 µM.
Turning to `CC1O[C@]23CC(c4cccc(Cl)c4)OC(=O)C2=C[C@@]1(C)OO3` (stereo partly drawn), inhibition in the assay on MV4-11 was half-maximal at 7.31 µM (IC50).
With `COc1ccc(C2C[C@]34OO[C@](C)(C=C3C(=O)O2)C(c2ccc([N+](=O)[O-])cc2)O4)cc1OC` (stereo partly drawn), the result in assay [1], in assay [2] and in assay [3] was Active. For the same compound, the IC50 in the assay on BALB/3T3 was determined as 7.2 µM; in the assay on A549, 7.73 µM; with HCT-116 it was 6.79 µM; in the assay with MV4-11, 0.911 µM.
Turning to `COc1cccc(C2C[C@]34OO[C@](C)(C=C3C(=O)O2)C(C)O4)c1` (stereo partly drawn), in the assay with MV4-11, the IC50 amounted to 7.76 µM.
For `CC1O[C@]23CC(c4ccc(C(F)(F)F)cc4)OC(=O)C2=C[C@@]1(C)OO3` (stereo partly drawn), the half-maximal inhibitory concentration (IC50) came out at 12.5 µM in the assay with BALB/3T3, 13.9 µM in the assay with A549, 9.49 µM with HCT-116 and 0.895 µM in the assay with MV4-11.
For the compound `CC1O[C@]23CC(c4ccc(Cl)cc4)N(C(=O)OC(C)(C)C)C(=O)C2=C[C@@]1(C)OO3` (stereo partly drawn), the IC50 is 6.21 µM in the assay with BALB/3T3, 7.2 µM in the assay on A549, 7.3 µM with HCT-116 and 1.04 µM in the assay on MV4-11.
With `COc1ccc(C2O[C@]34CC(c5ccccc5)(c5ccccc5)OC(=O)C3=C[C@@]2(C)OO4)cc1` (stereo partly drawn), the IC50 in the assay with L6 was 1.9 µg/mL (≈ 4.16 µM); in the assay on Plasmodium falciparum, 4.2 µg/mL (≈ 9.2 µM); in the assay on MV4-11, 3.78 µM.
On to `C[C@]12C=C3C(=O)OC(c4ccc(Cl)cc4)C[C@@]3(OO1)OC2c1ccc([N+](=O)[O-])cc1` (stereo partly drawn), for which the outcome in assay [1], in assay [2] and in assay [3] was Active. For the same compound, the concentration for half-maximal inhibition (IC50) in the assay on BALB/3T3 was determined as 8.21 µM; with A549 it was 8.28 µM; in the assay with HCT-116 it was 7.37 µM; with MV4-11, 0.593 µM.
In the case of `C[C@]12C=C3C(=O)OC(c4ccccc4)(c4ccccc4)C[C@@]3(OO1)OC2c1ccc([N+](=O)[O-])cc1` (stereo partly drawn), the IC50 is 3.49 µg/mL (≈ 7.4 µM) with L6, 5.25 µg/mL (≈ 11.1 µM) with Plasmodium falciparum and 3.79 µM in the assay on MV4-11.
As to `C[C@]12C=C3C(=O)OC(c4ccccc4Br)C[C@@]3(OO1)OC2c1ccc([N+](=O)[O-])cc1` (stereo partly drawn), the IC50 with BALB/3T3 was determined as 7.53 µM; in the assay on A549, 11.6 µM; with HCT-116 it was 7.08 µM; with MV4-11, 0.837 µM.
Consider `COC(=O)c1ccc(C2O[C@]34CC(c5ccccc5)(c5ccccc5)OC(=O)C3=C[C@@]2(C)OO4)cc1` (stereo partly drawn), for which the 50% inhibitory concentration (IC50) with L6 turned out to be 1.67 µg/mL (≈ 3.45 µM); in the assay with Plasmodium falciparum, 5.62 µg/mL (≈ 11.6 µM); in the assay with MV4-11, 2.99 µM.
Take `COc1ccc(C2O[C@]34CC(c5ccc(F)cc5)OC(=O)C3=C[C@@]2(C)OO4)cc1` (stereo partly drawn): the 50% inhibitory concentration (IC50) in the assay with L6 came to 0.5 µg/mL (≈ 1.26 µM); with Plasmodium falciparum, 1.68 µg/mL (≈ 4.22 µM); with BALB/3T3 it was 9.06 µM; in the assay with A549, 11.8 µM; in the assay on HCT-116 it was 8.08 µM; with MV4-11, 0.582 µM.
Take `C[C@]12C=C3C(=O)OC(c4ccccc4)(c4ccccc4)C[C@@]3(OO1)OC2c1ccc(Cl)cc1` (stereo partly drawn): the IC50 is 2.03 µg/mL (≈ 4.4 µM) in the assay with L6, 9.88 µg/mL (≈ 21.4 µM) with Plasmodium falciparum and 3.6 µM in the assay with MV4-11.
